Source: PubChem BioAssay (several laboratories)
The list is not random: actives were taken first. Their share in the collection is about 4.5%.
CHOP UPR activ: activators of apoptotic arm of unfolded protein response (CHOP) | CHO-CHOP luciferase reporter, UPR activation, luminescence; percent of tunicamycin response over DMSO baseline | activation, % at 10 µM | hit rate 0.34% among 330,000;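 active means at 10 µM dose, activation of 40% or more, normalized to positive control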;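 further: 100% = tunicamycin at 10 µg/mL and 0% = DMSO alone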
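Material: CHO-CHOP cells, stable luciferase reporter of PERK-eIF2a-CHOP signalling; quantity: 500 reporter cells seeded per well; buffer or medium: F12 medium containing 10% fetal bovine serum; compound: one dose, 10 µM in 0.5% DMSO; incubation: 6 h compound treatment, 37 °C; measured by: Steady-Glo luciferase luminescence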
CHOP inh: inhibitors of CHOP induction in ER stress response. CHO-K1 CHOP-promoter luciferase, tunicamycin-induced, 15-18 h. inhibition, % at 10 µM. hit rate 3.8% among 220,000. AID 2732;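 active means compounds that reduced the stress-induced luciferase reporter signal by more than about 70% of percent inhibition, limit read from the data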;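 further: 0% = tunicamycin plus vehicle and 100% = wells without tunicamycin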
NS3 helicase inh: inhibitors of Hepatitis C virus NS3 helicase | hit rate 0.56% among 290,000 | NS3 helicase DNA unwinding, Cy5 molecular beacon fluorescence | inhibition, % at 10.9 µM;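 active means inhibition above the mean of all tested compounds plus 3 SD, set per campaign, cut at about 35% in these data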;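 further: 0% = DMSO wells and 100% = thioflavine S control wells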
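Measured by: Cy5 fluorescence, 0 and 60 min reads / Assay system: NS3 helicase fragment of HCV / Control set: low DMSO, high thioflavine S at 110 µM / Times: 1 h reaction at 25 °C, ATP-initiated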
PfM18AAP inh: PfM18AAP enzyme inhibition | recombinant PfM18AAP, H-Glu-NHMec fluorogenic cleavage | inhibition, % at 7.35 µM | hit rate 1.2% among 290,000;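 active means inhibition above the campaign mean inhibition over all tested compounds plus 3 SD, cut at about 28% in these data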;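 further: 0% = plate median of test compound wells and 100% = 2 mM ZnCl2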
p97 inhibitor: blocks human p97 ATPase activity. P55072. recombinant p97 ATPase, Kinase-Glo ATP luminescence, 3 h. inhibition, % at 8 µM. hit rate 0.42% among 220,000. AID 1481; in the data active means inhibition above about 15%;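 further: 0% = DMSO vehicle and 100% = wells lacking enzyme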
UPR XBP1 act: adaptive UPR (XBP1) activation; hit rate 0.33% among 330,000; AID 463104; activation, % at 20 µM; CHO-XBP1 luciferase reporter, IRE1-XBP1 UPR activation, luminescence; percent of tunicamycin response, DMSO as zero;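 active means versus positive control, 20 µM dose yields 30% or more activation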;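 further: 100% = tunicamycin at 10 µg/mL and 0% = DMSO only wells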
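Material: CHO-XBP1 cells stably carrying IRE1-XBP1-driven luciferase reporter | Medium: F12 with 10% serum | Compound dosing: 20 µM single concentration, DMSO 1% | Incubation: Overnight seeding at 37 °C, 6 h compound treatment at 37 °C | Detection: Steady-Glo luminescence read | Read-out basis: % activation of reporter signal versus tunicamycin and DMSO controls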
NS3 hel confirm: confirmation of Hepatitis C virus NS3 helicase inhibitors. shares compounds with NS3 helicase inh. NS3 helicase DNA unwinding, Cy5 molecular beacon fluorescence. inhibition, % at 10.9 µM. hit rate 31% among 1,600;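 active means inhibition above the mean of all tested compounds plus 3 SD, cutoff set per campaign, cut at about 36% in these data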
DNA FID counter: displaces DNA intercalator in HCV helicase counter-screen; shares compounds with NS3 helicase inh; hit rate 4% among 1,600; inhibition, % at 7.9 µM; DNA fluorescent intercalator displacement, fluorescence; in the data active means inhibition above about 37%;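 further: 0% = vehicle and 100% = reference compound; higher means more displacement of ethidium bromide from the DNA hairpin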
FID counter DR: DNA intercalator displacement in dose response; shares compounds with NS3 helicase inh; fluorescent intercalator displacement from DNA, fluorescence; IC50, µM; 120 tested, under 10 active; call rule not given here
Active calls of the source: *.

For Fc1ccc(C2Nc3cccc4cccc(c34)N2)cc1 the results were CHOP UPR activ 2.1, NS3 helicase inh 44.6*, PfM18AAP inh 17.4, UPR XBP1 act -2.9, NS3 hel confirm -29.9 and DNA FID counter 17.3.
COc1cc(/C=C2/C(=O)NN(c3ccc(Cl)cc3)C2=O)cc(Br)c1O was read as CHOP UPR activ 4.6, NS3 helicase inh 22.7, PfM18AAP inh 9.4 and UPR XBP1 act 0.0.
O=C(O)c1ccc(N/N=C/c2ccc(-c3ccc(Cl)cc3Cl)o2)cc1 was read as CHOP UPR activ 8.3, CHOP inh 0.8, NS3 helicase inh 36.3*, PfM18AAP inh 5.9, p97 inhibitor -0.8, UPR XBP1 act 13.9, NS3 hel confirm 52.6* and DNA FID counter 17.3.
`Cc1ccc(CNC(=O)CCc2c(C)nc3c(c(C)nn3-c3ccc(C)cc3)c2C)cc1` gave CHOP UPR activ 3.2, CHOP inh 50.7, NS3 helicase inh -13.6, PfM18AAP inh 3.6, p97 inhibitor 3.7 and UPR XBP1 act -0.6.
O=C1/C(=C/c2cccs2)SC(=S)N1NS(=O)(=O)c1ccccc1 was read as CHOP UPR activ 0.2, CHOP inh -0.1, NS3 helicase inh 7.8, PfM18AAP inh 4.0, p97 inhibitor -0.9 and UPR XBP1 act -1.9.
`COc1ccc(NC(=O)COc2cccc3c2OC(C)(C)C3)c(OC)c1` gave CHOP UPR activ 1.6 and UPR XBP1 act -3.6.
Screening Cc1occc1C(=O)NNC(=S)NC(=O)COc1ccc(Cl)cc1Cl returned CHOP UPR activ 0.8, NS3 helicase inh 71.9*, PfM18AAP inh 7.4, UPR XBP1 act -1.1, NS3 hel confirm 57.9*, DNA FID counter -5.7 and FID counter DR >79.4.
For O=C(CCc1ccccc1)NNC(=O)CCc1ccccc1 the results were CHOP UPR activ -0.1, NS3 helicase inh -0.4, PfM18AAP inh -7.8 and UPR XBP1 act -2.6.
`COc1cc(/C=C2/SC(=S)NC2=O)ccc1OS(=O)(=O)c1ccc(C)cc1` gave CHOP UPR activ -0.4, CHOP inh 25.6, NS3 helicase inh 52.9*, PfM18AAP inh -12.9, p97 inhibitor -2.0, UPR XBP1 act -1.1, NS3 hel confirm 58.8* and DNA FID counter 31.4.
O=C(NC1CCCC1)C(=O)N(c1ccccc1F)C(C(=O)NCC1CCCO1)c1cccs1 (configuration not stated) was read as CHOP UPR activ -1.1, CHOP inh 7.3, NS3 helicase inh 36.5*, PfM18AAP inh 1.2, p97 inhibitor 3.5, UPR XBP1 act 0.0, NS3 hel confirm -14.8 and DNA FID counter -36.5.
Screening CC(C)N1C(=O)CC(Nc2ccc(N3CCOCC3)cc2)C1=O (configuration not stated) returned CHOP UPR activ 1.5, CHOP inh 16.7, NS3 helicase inh 38.8*, PfM18AAP inh 21.0, p97 inhibitor -3.7, UPR XBP1 act 1.5, NS3 hel confirm -2.2 and DNA FID counter -4.7.
For O=C(C[n+]1ccccc1)N/N=C/c1ccc(C(=O)O)cc1 the results were CHOP UPR activ 1.2 and UPR XBP1 act 1.5.
